Results as given in ChEMBL document CHEMBL5096224, “First-in-Class Dual Mechanism Ferroptosis-HDAC Inhibitor Hybrids” (J Med Chem, 2022).
The source made the active and inactive calls. The calls are words filed in the database; no cut-off is given here.

Key:
Histone deacetylase 3 = Histone deacetylase 3 (Homo sapiens, UniProt O15379); test: Inhibition of full length C-terminal his6/FLAG-tagged human recombinant HDAC3 ([…]) expressed in Sf9 insect cells
Histone deacetylase 1 = Histone deacetylase 1 (Homo sapiens, UniProt Q13547); test: Inhibition of full length his6/FLAG-tagged human recombinant HDAC1(1 to 482 residues) expressed in Sf9 insect cells
[1] = target: T1, Protein deacetylase HDAC6 (Homo sapiens, UniProt Q9UBN7); test: Inhibition of full length C-terminal FLAG-tagged human recombinant HDAC6 expressed inSf9 insect cells; parameters: species or system Sf9
T1 sequence (Q9UBN7 whole entry): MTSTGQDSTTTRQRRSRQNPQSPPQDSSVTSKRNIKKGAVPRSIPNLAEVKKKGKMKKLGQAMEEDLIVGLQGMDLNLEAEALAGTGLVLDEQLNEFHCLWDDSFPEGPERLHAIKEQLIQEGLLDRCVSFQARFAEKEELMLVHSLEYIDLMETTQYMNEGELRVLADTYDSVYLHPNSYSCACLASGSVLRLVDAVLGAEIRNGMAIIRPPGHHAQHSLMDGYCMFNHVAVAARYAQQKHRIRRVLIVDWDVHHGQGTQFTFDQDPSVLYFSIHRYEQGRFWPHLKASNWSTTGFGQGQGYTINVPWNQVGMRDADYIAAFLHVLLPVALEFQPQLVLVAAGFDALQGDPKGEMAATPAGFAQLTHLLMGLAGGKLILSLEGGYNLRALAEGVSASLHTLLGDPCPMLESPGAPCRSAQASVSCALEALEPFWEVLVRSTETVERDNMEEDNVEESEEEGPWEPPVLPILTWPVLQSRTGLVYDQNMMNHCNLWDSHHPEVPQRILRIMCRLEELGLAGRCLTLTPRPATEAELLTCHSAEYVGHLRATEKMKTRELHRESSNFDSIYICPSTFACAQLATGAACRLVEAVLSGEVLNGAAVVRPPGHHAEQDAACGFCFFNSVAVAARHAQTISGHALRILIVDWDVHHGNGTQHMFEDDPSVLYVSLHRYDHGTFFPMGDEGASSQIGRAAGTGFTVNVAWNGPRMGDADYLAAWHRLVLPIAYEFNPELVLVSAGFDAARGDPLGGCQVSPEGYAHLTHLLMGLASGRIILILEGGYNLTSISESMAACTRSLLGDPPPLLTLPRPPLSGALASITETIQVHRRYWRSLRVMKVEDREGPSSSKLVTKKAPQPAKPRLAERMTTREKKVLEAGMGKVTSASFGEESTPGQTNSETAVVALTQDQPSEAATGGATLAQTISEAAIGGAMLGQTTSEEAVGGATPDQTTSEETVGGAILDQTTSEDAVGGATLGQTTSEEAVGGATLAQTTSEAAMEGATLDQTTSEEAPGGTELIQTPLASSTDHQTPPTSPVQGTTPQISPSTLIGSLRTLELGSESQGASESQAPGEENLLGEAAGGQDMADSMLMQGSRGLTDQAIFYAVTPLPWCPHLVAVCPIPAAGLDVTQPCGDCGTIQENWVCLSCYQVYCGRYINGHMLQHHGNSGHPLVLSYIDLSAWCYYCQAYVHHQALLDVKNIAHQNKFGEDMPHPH

Histone deacetylase 8 = target: T2, Histone deacetylase 8 (Homo sapiens, UniProt Q9BY41); test: Inhibition of full length C-terminal his-tagged human recombinant HDAC8 expressed in Sf9 insect cells
T2 sequence (Q9BY41 whole entry): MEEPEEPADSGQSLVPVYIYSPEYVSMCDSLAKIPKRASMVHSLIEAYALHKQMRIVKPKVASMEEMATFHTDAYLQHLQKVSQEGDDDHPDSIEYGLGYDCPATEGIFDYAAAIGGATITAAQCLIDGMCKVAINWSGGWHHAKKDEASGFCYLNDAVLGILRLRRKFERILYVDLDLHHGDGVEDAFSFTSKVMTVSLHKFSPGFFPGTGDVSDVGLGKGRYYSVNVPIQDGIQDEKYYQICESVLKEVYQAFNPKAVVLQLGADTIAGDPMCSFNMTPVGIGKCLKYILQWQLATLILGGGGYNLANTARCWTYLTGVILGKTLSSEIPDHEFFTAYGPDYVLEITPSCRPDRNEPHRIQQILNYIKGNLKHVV

Histone deacetylase 2 = Histone deacetylase 2 (Homo sapiens, UniProt Q92769)
[2] = target: Protein deacetylase HDAC6 (Homo sapiens) (UniProt Q9UBN7); test: Inhibition of HDAC6 in human NCI-H522 cells assessed as increase in acetylation of tubulin at 5 uM measured for 3 days by Western blot analysis; assay type: cell-based; settings: time 3.0 day
NCI-H522 [3] = test: Cytotoxicity against human NCI-H522 cells assessed as reduction in cell viability incubated for 30 mins by methylene blue staining based analysis; settings: NCI-H522, 0.5 h
NCI-H522 [4] = test: Cytotoxicity against human NCI-H522 cells assessed as reduction in cell survival at 1 to 5 uM incubated for 3 days in presence of ferroptosis inhibitor, liproxstatin-1 by methylene blue staining based analysis; assay type: functional; settings: dose 1-5 µM, time 3.0 day
HCT-116 = test: Cytotoxicity against human HCT-116 cells assessed as reduction in cell viability incubated for 30 mins by methylene blue staining based analysis; settings: HCT-116, 0.5 h
NCI-H522 [5] = test: Induction of cell cycle arrest in human NCI-H522 cells assessed as accumulation at G1 phase 5 uM incubated for 24 to 72 hrs by PI staining based flow cytometric analysis; assay type: functional; settings: time lower […], time upper […]
NCI-H522 [6] = test: Induction of cell cycle arrest in human NCI-H522 cells assessed as accumulation at G2/M phase 5 uM incubated for 24 to 72 hrs by PI staining based flow cytometric analysis; assay type: functional; settings: time lower […], time upper […]
NCI-H522 [7] = test: Induction of cell cycle arrest in human NCI-H522 cells assessed as accumulation at S phase 5 uM incubated for 24 to 72 hrs by PI staining based flow cytometric analysis; assay type: functional; settings: time lower […], time upper […]
NCI-H522 [8] = test: Cytotoxicity against human NCI-H522 cells assessed as reduction in cell survival at 1 to 5 uM incubated for 3 days in presence of 2-Bromo-N-(7-(hydroxyamino)-7-oxoheptyl)thiazole-4-carboxamide by methylene blue staining based analysis; assay type: functional; settings: dose 1-5 µM, time 3.0 day
Method in brief: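 Cells (5000/well, n = 3, DMEM with 10% serum, 37 °C, 5% CO2) were treated the day after plating and kept for three days. […] Survival was expressed relative to DMSO.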

[9] = Neurotoxicity in human SH-SY5Y cells assessed as decrease in cell viability at 1.665 to 6.665 uM incubated for 3 days; assay type: toxicity, cell-based; settings: 72 h, dose 1.665-6.665 µM, time 3 day
Method in brief: (§1)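 SH-SY5Y cells were grown on poly-D-lysine in DMEM/F12 with 10% FBS and seeded at 15,000/well 36 h before dosing, with DMSO as vehicle. Viability was read by MTT: 2 h at 37 °C, then solubilization for 1 h and absorbance at 570. Data are triplicates from three separate experiments.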

SF-539 = test: Cytotoxicity against human SF-539 cells assessed as cell growth inhibition incubated for 24 hrs by MTT assay; settings: SF-539, 24 h
NCI-H226 = test: Cytotoxicity against human NCI-H226 cells assessed as cell growth inhibition incubated for 24 hrs by MTT assay; assay type: functional, cell-based
RPMI-8226 = test: Cytotoxicity against human RPMI-8226 cells assessed as cell growth inhibition incubated for 24 hrs by MTT assay; settings: RPMI-8226, 24 h
SR = test: Cytotoxicity against human SR cells assessed as cell growth inhibition incubated for 24 hrs by MTT assay; assay type: functional, cell-based
NCI-H522 [10] = test: Induction of ferroptosis in human NCI-H522 cells assessed as induction of lipid peroxidase accumulation at 10 uM incubated for 6 hrs by C11-BODIPY-581/591 staining based flow cytometry analysis; assay type: functional, cell-based
Method in brief: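 NCI-H522 cells were plated overnight to about 70% density and treated at 10 μM. C11-BODIPY 581/591 (1 μM) was added at the time of treatment. After 6 h, cells were trypsinized, washed, resuspended in PBS with 2% FBS and analysed by flow cytometry, 20 × 10³ cells per sample.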

HL-60 = test: Cytotoxicity against human HL-60 cells assessed as cell growth inhibition incubated for 24 hrs by MTT assay; assay type: functional, cell-based
MOLT-4 = test: Cytotoxicity against human MOLT-4 cells assessed as cell growth inhibition incubated for 24 hrs by MTT assay; assay type: functional, cell-based
[11] = system: Panel NCI-60 (60 carcinoma cell lines); test: Cytotoxicity against human NCI-60 cells assessed as cell growth inhibition incubated for 24 hrs by MTT assay; assay type: functional, cell-based
Method in brief: (§2)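 Run within the NCI-60 DTP screen: a single-dose test at 10 μM across about sixty human tumour lines, read as Growth % and mean inhibition. Selected compounds then went to a five-dose assay to derive GI50. Both were single experiments without replicates.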

NCI-H23 = test: Cytotoxicity against human NCI-H23 cells assessed as cell growth inhibition at 10 uM incubated for 24 hrs by MTT assay; settings: NCI-H23, 24 h
NCI-H460 = test: Cytotoxicity against human NCI-H460 cells assessed as cell growth inhibition incubated for 24 hrs by MTT assay; assay type: functional, cell-based
NCI-H522 [12] = test: Cytotoxicity against human NCI-H522 cells assessed as cell growth inhibition incubated for 24 hrs by MTT assay; assay type: functional, cell-based
A549 = test: Cytotoxicity against human A549 cells assessed as cell growth inhibition incubated for 24 hrs by MTT assay; assay type: functional, cell-based
HOP-92 = test: Cytotoxicity against human HOP-92 cells assessed as cell growth inhibition incubated for 24 hrs by MTT assay; assay type: functional, cell-based; method in brief: as §2
HOP-62 = test: Cytotoxicity against human HOP-62 cells assessed as cell growth inhibition incubated for 24 hrs by MTT assay; assay type: functional, cell-based
[13] = Cytotoxicity against human WI-38 cells assessed as reduction in cell survival incubated for 30 mins by methylene blue staining based analysis
[14] = Neurotoxicity in human SH-SY5Y cells assessed as decrease in cell viability at 2.32 uM incubated for 3 days; assay type: toxicity, cell-based; settings: 72 h, time 3 day; method in brief: as §1
K562 = test: Cytotoxicity against human K562 cells assessed as cell growth inhibition incubated for 24 hrs by MTT assay; assay type: functional, cell-based
EKVX = test: Cytotoxicity against human EKVX cells assessed as cell growth inhibition incubated for 24 hrs by MTT assay; assay type: functional, cell-based; method in brief: as §2
NCI-H322M = test: Cytotoxicity against human NCI-H322M cells assessed as cell growth inhibition incubated for 24 hrs by MTT assay; assay type: functional, cell-based; method in brief: as §2
NCI-H522 [15] = test: Induction of ferroptosis in human NCI-H522 cells assessed as viability at 5 uM incubated at 0.2 to 10.2 hrs by microscopic analysis; assay type: functional, cell-based; settings: time 0.2-10.2 hrs
Method in brief: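 Time-lapse imaging used NCI-H522 cells adhered overnight and equilibrated to 10% CO2, held in sealed flasks on a 37 °C stage. Frames were taken every 12 min, 300 in total, with a ×40 objective. For Kaplan–Meier curves, at least 100 cells were scored, with death counted per 1 h or 0.2 h interval.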

Histone deacetylase 4 = Histone deacetylase 4 (Homo sapiens, UniProt P56524); test: Inhibition of […] N-terminal GST/C-terminal his-tagged human recombinant HDAC4 (627 to 1084 residues) expressed in Sf9 insect cells
Sequence of Histone deacetylase 4 (P56524 whole entry, the tested form may be a part): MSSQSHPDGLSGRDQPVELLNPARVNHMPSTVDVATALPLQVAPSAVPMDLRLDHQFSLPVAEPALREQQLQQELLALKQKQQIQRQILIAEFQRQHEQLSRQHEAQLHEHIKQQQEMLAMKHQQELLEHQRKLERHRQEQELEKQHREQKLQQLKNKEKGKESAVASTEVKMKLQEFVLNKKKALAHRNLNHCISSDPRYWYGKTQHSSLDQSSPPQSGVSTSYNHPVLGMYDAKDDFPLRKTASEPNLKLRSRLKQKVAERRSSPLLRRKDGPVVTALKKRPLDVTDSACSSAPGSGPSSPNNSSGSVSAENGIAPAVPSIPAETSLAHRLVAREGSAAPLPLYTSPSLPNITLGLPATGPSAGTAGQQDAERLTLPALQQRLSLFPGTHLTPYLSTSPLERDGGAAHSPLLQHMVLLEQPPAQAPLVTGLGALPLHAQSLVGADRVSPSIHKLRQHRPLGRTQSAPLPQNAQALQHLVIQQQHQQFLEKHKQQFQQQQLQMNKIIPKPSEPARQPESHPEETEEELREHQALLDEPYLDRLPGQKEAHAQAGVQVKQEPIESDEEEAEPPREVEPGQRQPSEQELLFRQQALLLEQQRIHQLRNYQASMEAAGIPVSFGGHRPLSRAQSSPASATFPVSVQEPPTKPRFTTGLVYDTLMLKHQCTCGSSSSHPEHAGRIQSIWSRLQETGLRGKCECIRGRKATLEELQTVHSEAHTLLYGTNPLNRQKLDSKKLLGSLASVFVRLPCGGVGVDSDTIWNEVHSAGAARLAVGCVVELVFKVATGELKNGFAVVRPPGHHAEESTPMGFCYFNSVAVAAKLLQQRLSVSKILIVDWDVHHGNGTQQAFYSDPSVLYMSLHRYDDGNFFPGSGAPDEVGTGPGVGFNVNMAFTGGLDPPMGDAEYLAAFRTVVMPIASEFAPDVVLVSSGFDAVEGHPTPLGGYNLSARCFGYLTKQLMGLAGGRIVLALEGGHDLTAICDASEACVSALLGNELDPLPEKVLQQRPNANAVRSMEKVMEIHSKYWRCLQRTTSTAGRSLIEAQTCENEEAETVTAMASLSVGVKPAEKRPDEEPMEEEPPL

Sequence of Histone deacetylase 1 (Q13547 whole entry, the tested form may be a part): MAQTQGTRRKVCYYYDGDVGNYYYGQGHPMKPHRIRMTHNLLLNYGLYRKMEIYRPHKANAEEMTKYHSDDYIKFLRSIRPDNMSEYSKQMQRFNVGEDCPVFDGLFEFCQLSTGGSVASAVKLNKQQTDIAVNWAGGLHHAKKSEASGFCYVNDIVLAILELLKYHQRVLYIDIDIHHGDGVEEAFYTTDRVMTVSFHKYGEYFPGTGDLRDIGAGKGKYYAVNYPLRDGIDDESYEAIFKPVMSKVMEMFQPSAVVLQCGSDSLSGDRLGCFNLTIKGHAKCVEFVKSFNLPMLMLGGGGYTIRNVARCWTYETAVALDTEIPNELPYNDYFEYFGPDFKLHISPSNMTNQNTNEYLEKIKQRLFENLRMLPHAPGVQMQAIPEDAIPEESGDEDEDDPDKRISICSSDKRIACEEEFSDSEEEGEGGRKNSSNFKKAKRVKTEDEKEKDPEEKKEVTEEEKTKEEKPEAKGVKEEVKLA
Sequence of Histone deacetylase 3 (O15379 whole entry, the tested form may be a part): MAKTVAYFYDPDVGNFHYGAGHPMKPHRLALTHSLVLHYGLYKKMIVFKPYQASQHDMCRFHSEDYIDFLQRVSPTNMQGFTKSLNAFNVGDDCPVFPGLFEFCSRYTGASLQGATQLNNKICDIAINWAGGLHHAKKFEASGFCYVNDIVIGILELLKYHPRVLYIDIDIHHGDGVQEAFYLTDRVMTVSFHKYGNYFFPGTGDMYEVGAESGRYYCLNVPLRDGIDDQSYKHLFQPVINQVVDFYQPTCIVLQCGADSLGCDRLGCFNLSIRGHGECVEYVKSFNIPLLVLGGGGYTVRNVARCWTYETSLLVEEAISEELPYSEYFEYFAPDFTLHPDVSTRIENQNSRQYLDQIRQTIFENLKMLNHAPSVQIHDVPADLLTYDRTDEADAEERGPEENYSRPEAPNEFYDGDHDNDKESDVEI
Sequence of Histone deacetylase 2 (Q92769 whole entry): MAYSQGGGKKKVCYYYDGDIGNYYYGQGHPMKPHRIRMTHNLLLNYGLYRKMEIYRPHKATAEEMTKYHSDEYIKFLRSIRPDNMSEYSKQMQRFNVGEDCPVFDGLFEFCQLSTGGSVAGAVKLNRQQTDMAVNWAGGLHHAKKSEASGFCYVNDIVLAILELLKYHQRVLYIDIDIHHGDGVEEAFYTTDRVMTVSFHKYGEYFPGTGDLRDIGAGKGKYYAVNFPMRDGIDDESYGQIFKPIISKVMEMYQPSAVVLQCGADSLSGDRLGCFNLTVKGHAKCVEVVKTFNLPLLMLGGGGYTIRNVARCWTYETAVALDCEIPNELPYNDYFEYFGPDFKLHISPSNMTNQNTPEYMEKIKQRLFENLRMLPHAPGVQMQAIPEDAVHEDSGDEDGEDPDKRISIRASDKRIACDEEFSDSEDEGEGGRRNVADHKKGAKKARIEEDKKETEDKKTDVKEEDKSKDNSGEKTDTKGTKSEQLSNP

| Compound | IC50 (Histone deacetylase 3) | IC50 (Histone deacetylase 1) | IC50 [1] | IC50 (Histone deacetylase 8) | IC50 (Histone deacetylase 2) | IC50 (NCI-H522 [3]) | Activity (NCI-H522 [4]) | IC50 (HCT-116) | Activity (NCI-H522 [5]) | Activity (NCI-H522 [6]) | Activity (NCI-H522 [7]) | further results |
| --- | --- | --- | --- | --- | --- | --- | --- | --- | --- | --- | --- | --- |
| C#Cc1nc(/C=C/C(=O)NO)cs1 | 1100 nM | 890 nM | 160 nM | 1800 nM | 1700 nM |  |  |  |  |  |  | inhibition [2]: Active |
| C#Cc1nc(/C=C\CCCCCC(=O)NO)cs1 | 300 nM | 130 nM | 25 nM | 470 nM |  | 1070 nM | Active | 1190 nM |  |  |  |  |
| O=C(CCCCCCC(=O)Nc1ccccc1)NO [VORINOSTAT] |  |  |  |  |  |  |  |  | Active | Active | Active |  |
| C#Cc1nc(C(=O)NCCCCCCC(=O)OC)cs1 |  |  |  |  |  |  | Active |  |  |  |  | Activity (NCI-H522 [8]): Active; Activity [9]: Toxic |
| C#Cc1nc(C(=O)NCCCCCCC(=O)NO)cs1 | 50 nM | 67 nM | 1 nM | 320 nM | 93 nM |  | Active |  | Active | Active | Active | GI50 (SF-539): 1000 nM; Activity (NCI-H226): Active; GI50 (RPMI-8226): 350 nM; Activity (SR): Active; Activity (NCI-H522 [10]): Active; Activity (HL-60): Active; Activity (MOLT-4): Active; Activity [11]: Active; GI50 (NCI-H23): 780 nM; Activity (NCI-H460): Active; Activity (NCI-H522 [12]): Active; Activity (A549): Active; Activity (HOP-92): Active; Activity (HOP-62): Active; IC50 at 30 min [13]: 8370 nM; Activity [14]: Non-Toxic; Activity (K562): Active; Activity (EKVX): Active; Activity (NCI-H322M): Active; Activity (NCI-H522 [15]): Active |
| C#Cc1nc(/C=C/CCCCCC(=O)NO)cs1 | 91 nM | 72 nM | 10 nM | 270 nM |  | 1590 nM |  | 4960 nM |  |  |  | IC50 (Histone deacetylase 4): 8600 nM |
